From ChEMBL document CHEMBL4118021, “Studies of TAK1-centered polypharmacology with novel covalent TAK1 inhibitors” (Bioorg Med Chem, 2017)
Each block holds one compound with its values, some of them ahead of it. The source made the active and inactive calls. The calls are words filed in the database; no cut-off is given here.

Experiments:
[1] = molecular target: Hepatocyte growth factor receptor (Homo sapiens) (UniProt P08581); assay: Inhibition of MET in human SKCO1 cells at 1 uM after 4 hrs using biotin labeled TGAKLPVK probe by mass-spectrometric analysis relative to control; assay type: cell-based
[2] = molecular target: Cyclin-dependent kinase 20 / CCRK (Homo sapiens) (UniProt Q8IZL9); assay: Inhibition of CCRK in human SKCO1 cells at 1 uM after 4 hrs using biotin labeled DLKPANLLISASGQLK probe by mass-spectrometric analysis relative to control
[3] = molecular target: Vascular endothelial growth factor receptor 2 (Homo sapiens) (UniProt P35968); assay: Inhibition of human VEGFR2 (787 to 1253 residues) expressed in mammalian expression system assessed as enzyme activity at 1 uM by KINOMEScan assay relative to control; parameters: scale not given: the % may be the effect or the level left
Method in brief: (§1)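 In vitro ATP-site competition binding assay across a panel of 456 kinases, with compound tested at 1 and 10 μM.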

[4] = molecular target: Serine/threonine-protein kinase 36 (Homo sapiens) (UniProt Q9NRP7); assay: Inhibition of human STK36 (1 to 271 residues) expressed in bacterial expression system assessed as enzyme activity at 10 uM by KINOMEScan assay relative to control; parameters: scale not given: the % may be the effect or the level left; method in brief: as §1
[5] = molecular target: Small ribosomal subunit protein uS2 (Homo sapiens) (UniProt P08865); assay: Binding affinity to RPSA in human NCI-H23 cells at 1 uM by mass spectrometry based pull down assay; assay type: cell-based
[6] = molecular target: Neuroblast differentiation-associated protein AHNAK (Homo sapiens) (UniProt Q09666); assay: Binding affinity to AHNAK in human NCI-H23 cells at 1 uM by mass spectrometry based pull down assay; assay type: cell-based
Method in brief: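 NCI-H23 or NCI-H358 cells were grown and lysed. Lysates were incubated overnight at 4 °C with 1 μM biotinylated covalent probe or DMSO, then pulled down on streptavidin beads. Proteins were run on polyacrylamide gels and stained with Coomassie. Bands were excised, digested and identified by mass spectrometry.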

[7] = molecular target: Proto-oncogene tyrosine-protein kinase Src (Homo sapiens) (UniProt P12931); assay: Binding affinity to SRC in human NCI-H23 cells at 1 uM by mass spectrometry based pull down assay; assay type: cell-based
[8] = molecular target: T1, Serine/threonine-protein kinase 4 (Homo sapiens) (UniProt Q13043); assay: Binding affinity to STK4 in human NCI-H23 cells at 1 uM by mass spectrometry based pull down assay; assay type: cell-based
T1 sequence (whole entry): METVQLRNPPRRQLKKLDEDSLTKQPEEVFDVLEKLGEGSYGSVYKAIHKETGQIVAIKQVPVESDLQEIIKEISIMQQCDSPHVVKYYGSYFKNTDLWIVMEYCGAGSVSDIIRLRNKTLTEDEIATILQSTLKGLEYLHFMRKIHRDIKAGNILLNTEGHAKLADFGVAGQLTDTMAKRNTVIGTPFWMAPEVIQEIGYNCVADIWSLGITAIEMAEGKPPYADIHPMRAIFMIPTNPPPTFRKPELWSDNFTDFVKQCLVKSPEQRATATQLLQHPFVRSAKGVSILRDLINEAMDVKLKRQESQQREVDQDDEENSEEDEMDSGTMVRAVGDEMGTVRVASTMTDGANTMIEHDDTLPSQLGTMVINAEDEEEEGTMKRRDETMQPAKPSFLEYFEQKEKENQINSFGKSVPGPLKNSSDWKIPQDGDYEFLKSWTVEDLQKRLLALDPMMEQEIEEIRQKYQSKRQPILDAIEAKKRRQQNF

[9] = molecular target: Dihydropyrimidinase-related protein 2 (Homo sapiens) (UniProt Q16555); assay: Binding affinity to DPYSL2 in human NCI-H23 cells at 1 uM by mass spectrometry based pull down assay; assay type: cell-based
[10] = molecular target: Ribosomal protein S6 kinase alpha-3 (Homo sapiens) (UniProt P51812); assay: Binding affinity to RPS6KA3 in human NCI-H23 cells at 1 uM by mass spectrometry based pull down assay; assay type: cell-based
[11] = molecular target: Trifunctional purine biosynthetic protein adenosine-3 (Homo sapiens) (UniProt P22102); assay: Binding affinity to GART in human NCI-H23 cells at 1 uM by mass spectrometry based pull down assay; assay type: cell-based
Beclin-1 (Homo sapiens) = Beclin-1 (Homo sapiens) (UniProt Q14457); assay: Binding affinity to BECN1 in human NCI-H23 cells at 1 uM by mass spectrometry based pull down assay; assay type: cell-based
[12] = molecular target: Ribonucleoside-diphosphate reductase large subunit (Homo sapiens) (UniProt P23921); assay: Binding affinity to RRM1 in human NCI-H358 cells at 1 uM by mass spectrometry based pull down assay; assay type: cell-based
[13] = molecular target: RuvB-like 1 (Homo sapiens) (UniProt Q9Y265); assay: Binding affinity to RUVBL1 in human NCI-H358 cells at 1 uM by mass spectrometry based pull down assay; assay type: cell-based
Chain of RuvB-like 1 (Homo sapiens) (Q9Y265 whole entry): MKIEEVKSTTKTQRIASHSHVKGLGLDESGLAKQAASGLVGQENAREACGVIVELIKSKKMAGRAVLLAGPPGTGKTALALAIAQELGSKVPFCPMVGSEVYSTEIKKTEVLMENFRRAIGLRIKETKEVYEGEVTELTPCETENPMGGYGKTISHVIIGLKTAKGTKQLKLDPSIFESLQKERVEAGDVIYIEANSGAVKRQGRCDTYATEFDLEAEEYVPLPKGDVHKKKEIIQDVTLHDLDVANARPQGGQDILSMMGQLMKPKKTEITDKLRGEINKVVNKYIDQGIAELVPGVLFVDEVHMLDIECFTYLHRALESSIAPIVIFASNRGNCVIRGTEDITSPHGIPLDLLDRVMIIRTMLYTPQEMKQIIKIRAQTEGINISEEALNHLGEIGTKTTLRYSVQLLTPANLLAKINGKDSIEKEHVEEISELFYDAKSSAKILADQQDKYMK

[14] = molecular target: Cyclin-G-associated kinase (Homo sapiens) (UniProt O14976); assay: Binding affinity to GAK in human NCI-H358 cells at 1 uM by mass spectrometry based pull down assay; assay type: cell-based
[15] = molecular target: 182 kDa tankyrase-1-binding protein (Homo sapiens) (UniProt Q9C0C2); assay: Binding affinity to TNKS1BP1 in human NCI-H358 cells at 1 uM by mass spectrometry based pull down assay; assay type: cell-based
Chain of 182 kDa tankyrase-1-binding protein (Homo sapiens) (Q9C0C2 whole entry): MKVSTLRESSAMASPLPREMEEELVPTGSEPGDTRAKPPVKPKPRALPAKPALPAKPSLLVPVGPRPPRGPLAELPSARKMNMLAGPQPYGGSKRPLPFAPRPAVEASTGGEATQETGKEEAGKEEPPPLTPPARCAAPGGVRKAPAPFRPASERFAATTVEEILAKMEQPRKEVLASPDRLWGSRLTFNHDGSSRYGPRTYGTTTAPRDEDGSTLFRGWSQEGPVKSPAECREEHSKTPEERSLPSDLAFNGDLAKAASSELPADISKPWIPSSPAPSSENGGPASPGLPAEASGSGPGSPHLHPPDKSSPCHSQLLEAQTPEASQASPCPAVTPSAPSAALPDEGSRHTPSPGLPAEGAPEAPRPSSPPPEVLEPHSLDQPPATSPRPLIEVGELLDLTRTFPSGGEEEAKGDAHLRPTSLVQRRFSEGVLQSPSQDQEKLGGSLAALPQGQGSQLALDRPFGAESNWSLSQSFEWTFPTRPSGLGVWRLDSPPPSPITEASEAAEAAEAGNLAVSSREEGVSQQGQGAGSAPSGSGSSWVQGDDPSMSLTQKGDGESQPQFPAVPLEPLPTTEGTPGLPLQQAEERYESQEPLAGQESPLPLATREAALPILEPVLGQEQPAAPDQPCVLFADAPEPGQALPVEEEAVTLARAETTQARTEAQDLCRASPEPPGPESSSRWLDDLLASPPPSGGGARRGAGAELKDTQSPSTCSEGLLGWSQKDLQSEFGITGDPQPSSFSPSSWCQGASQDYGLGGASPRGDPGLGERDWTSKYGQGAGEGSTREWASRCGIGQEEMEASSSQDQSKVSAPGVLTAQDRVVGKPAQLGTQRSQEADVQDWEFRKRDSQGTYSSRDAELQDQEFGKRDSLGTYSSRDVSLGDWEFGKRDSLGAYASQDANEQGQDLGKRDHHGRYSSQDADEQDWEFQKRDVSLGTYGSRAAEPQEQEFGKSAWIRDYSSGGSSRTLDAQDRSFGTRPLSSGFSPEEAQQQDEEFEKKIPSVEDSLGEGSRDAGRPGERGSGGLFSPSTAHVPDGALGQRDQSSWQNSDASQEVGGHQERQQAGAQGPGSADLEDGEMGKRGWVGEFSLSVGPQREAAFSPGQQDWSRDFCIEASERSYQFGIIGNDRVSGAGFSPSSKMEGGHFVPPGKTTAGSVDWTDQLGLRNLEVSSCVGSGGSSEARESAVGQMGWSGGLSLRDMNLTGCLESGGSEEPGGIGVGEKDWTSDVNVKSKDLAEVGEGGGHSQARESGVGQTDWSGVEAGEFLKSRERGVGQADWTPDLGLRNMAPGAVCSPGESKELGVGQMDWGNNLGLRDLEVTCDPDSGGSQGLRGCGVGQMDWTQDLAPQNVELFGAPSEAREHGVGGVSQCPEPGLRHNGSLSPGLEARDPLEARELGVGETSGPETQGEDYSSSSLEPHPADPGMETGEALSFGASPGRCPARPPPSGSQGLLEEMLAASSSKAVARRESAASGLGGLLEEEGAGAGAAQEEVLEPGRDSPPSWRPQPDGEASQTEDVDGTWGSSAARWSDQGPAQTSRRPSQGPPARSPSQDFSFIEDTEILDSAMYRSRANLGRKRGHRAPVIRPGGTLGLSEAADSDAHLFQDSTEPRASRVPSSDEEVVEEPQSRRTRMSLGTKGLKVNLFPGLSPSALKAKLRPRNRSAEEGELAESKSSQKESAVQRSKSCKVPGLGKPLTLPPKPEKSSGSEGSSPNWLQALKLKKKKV

Tensin-3 (Homo sapiens) = Tensin-3 (Homo sapiens) (UniProt Q68CZ2); assay: Binding affinity to TNS3 in human NCI-H358 cells at 1 uM by mass spectrometry based pull down assay; assay type: cell-based
Chain of Tensin-3 (Homo sapiens) (Q68CZ2 whole entry): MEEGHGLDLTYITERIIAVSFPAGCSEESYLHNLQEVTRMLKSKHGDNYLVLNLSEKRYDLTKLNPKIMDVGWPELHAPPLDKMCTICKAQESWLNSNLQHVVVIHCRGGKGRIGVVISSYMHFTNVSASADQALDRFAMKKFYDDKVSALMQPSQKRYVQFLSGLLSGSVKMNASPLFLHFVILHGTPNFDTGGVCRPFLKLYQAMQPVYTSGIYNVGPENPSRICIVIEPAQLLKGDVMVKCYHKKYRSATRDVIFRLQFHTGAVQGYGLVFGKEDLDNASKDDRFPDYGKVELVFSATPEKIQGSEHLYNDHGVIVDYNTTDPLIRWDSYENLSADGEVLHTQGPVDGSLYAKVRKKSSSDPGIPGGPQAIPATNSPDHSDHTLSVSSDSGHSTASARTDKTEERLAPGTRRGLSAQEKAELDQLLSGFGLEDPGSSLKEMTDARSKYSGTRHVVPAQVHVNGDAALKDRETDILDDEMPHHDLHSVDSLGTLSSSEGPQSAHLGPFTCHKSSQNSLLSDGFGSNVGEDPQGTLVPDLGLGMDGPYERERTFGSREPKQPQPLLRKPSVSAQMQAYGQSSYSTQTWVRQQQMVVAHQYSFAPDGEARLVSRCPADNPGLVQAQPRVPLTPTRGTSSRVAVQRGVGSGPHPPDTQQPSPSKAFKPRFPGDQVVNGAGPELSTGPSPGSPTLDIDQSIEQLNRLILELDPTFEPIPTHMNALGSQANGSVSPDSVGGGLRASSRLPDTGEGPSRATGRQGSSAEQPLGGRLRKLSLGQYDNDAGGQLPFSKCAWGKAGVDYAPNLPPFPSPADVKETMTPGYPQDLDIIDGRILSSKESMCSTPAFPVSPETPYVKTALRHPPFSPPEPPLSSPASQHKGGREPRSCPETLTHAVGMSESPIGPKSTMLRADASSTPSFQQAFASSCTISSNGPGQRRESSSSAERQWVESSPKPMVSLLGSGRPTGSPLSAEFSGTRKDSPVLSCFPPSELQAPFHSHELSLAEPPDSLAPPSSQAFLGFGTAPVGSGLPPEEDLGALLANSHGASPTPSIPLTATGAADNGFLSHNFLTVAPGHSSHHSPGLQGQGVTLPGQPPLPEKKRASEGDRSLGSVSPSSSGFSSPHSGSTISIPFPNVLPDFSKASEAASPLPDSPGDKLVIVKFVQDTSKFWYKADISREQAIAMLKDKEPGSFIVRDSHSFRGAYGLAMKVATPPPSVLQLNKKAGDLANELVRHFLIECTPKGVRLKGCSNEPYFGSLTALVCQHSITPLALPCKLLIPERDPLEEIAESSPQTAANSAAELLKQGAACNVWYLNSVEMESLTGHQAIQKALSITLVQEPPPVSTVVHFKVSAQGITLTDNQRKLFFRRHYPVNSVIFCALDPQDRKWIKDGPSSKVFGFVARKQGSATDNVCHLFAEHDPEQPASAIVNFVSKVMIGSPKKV

Vigilin (Homo sapiens) = Vigilin (Homo sapiens) (UniProt Q00341); assay: Binding affinity to HDLBP in human NCI-H358 cells at 1 uM by mass spectrometry based pull down assay; assay type: cell-based
Chain of Vigilin (Homo sapiens) (Q00341 whole entry): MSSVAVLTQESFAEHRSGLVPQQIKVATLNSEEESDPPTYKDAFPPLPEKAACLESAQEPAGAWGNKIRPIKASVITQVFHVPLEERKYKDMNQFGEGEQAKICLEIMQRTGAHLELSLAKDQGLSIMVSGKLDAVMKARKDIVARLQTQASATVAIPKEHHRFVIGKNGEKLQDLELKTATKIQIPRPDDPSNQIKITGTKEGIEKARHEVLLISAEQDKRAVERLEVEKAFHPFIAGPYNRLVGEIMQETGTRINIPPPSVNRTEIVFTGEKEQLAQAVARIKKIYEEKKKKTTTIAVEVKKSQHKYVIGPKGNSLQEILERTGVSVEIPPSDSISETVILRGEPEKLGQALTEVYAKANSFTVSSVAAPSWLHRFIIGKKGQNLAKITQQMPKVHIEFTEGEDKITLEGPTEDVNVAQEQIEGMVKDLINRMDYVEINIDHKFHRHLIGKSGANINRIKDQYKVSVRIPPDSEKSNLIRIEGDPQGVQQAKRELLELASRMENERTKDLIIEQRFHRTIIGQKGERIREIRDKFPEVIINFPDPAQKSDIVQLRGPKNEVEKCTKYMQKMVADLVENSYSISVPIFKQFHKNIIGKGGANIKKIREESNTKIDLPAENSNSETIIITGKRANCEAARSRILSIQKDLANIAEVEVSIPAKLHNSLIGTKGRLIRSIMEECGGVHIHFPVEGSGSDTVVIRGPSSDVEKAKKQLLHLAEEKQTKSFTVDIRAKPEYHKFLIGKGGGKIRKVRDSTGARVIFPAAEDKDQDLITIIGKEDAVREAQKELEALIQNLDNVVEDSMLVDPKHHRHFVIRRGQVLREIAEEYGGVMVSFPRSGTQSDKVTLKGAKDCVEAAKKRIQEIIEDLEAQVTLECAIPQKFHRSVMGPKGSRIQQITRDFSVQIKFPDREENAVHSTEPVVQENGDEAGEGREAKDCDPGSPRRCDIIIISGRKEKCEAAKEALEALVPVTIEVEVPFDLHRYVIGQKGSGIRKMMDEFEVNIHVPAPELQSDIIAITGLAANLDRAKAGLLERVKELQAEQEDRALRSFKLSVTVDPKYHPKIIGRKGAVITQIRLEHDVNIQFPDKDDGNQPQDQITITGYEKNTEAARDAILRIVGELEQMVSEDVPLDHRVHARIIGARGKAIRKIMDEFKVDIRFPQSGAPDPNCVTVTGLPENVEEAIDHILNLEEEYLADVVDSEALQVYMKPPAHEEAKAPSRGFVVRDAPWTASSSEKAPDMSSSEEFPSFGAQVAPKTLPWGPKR

[16] = molecular target: Leucine-rich repeat flightless-interacting protein 1 (Homo sapiens) (UniProt Q32MZ4); assay: Binding affinity to LRRFIP1 in human NCI-H358 cells at 1 uM by mass spectrometry based pull down assay; assay type: cell-based

Compound: C=CC(=O)Nc1ccccc1Oc1nc(Nc2cnn(CCOC)c2)ncc1Cl
inhibition [1]: -1.9% | inhibition [2]: -9%

Compound: COc1cc(O)c2c(c1)/C=C/C[C@H](O)[C@H](O)C(=O)/C=C\C[C@H](C)OC2=O
Activity [3]: 78% | Activity [4]: 0.95%

Activity [5]: Active | Activity [6]: Active | Activity [7]: Active | Activity [8]: Active | Activity [9]: Active | Activity [10]: Active | Activity [11]: Active | Activity (Beclin-1 (Homo sapiens)): Active | Activity [12]: Active | Activity [13]: Active | Activity [14]: Active | Activity [15]: Active | Activity (Tensin-3 (Homo sapiens)): Active | Activity (Vigilin (Homo sapiens)): Active | Activity [16]: Active
Compound: C=CC(=O)Nc1ccccc1Nc1nc(Nc2ccc(N3CCN(CCOCCOCCOCCNC(=O)CCCC[C@@H]4SC[C@@H]5NC(=O)N[C@@H]54)CC3)cc2)ncc1Cl
